The results in this text go back to ChEMBL document CHEMBL4513216, “Probing the Open Global Health Chemical Diversity Library for Multistage-Active Starting Points for Next-Generation Antimalarials” (ACS Infect Dis, 2020).

The data set is described as follows: Toxicity liver stage against HepG2, at 10uM. The data set is classed as cell-based. Further details: test concentration 10 uM, cell line HepG2-A16-CD81EGFP. The following applies: human, HepG2-A16-CD81EGFP cells; read-out: INHIBITION
Summed up:
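Uninfected HepG2-A16-CD81EGFP cells, 3 × 10^3 per well, 1536-well, plated on prespotted compound at 10 μM final, parasite-free screening media added to match infected plates; puromycin 10 μM positive, DMSO 0.5% negative; run in parallel with 48 h PbLuc assay at 37 °C, 5% CO2; viability by CellTiter-Glo luminescence, normalized to controls.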
For the molecule `CC(C)n1ccnc1C1CCN(c2nccc(C(F)(F)F)n2)CC1`, the cytotoxicity at 10 µM is 2.52%.

Regarding `CC(C)N[C@@H]1CO[C@H](CNC(=O)Nc2ccccc2)[C@H]1O`, the cytotoxicity at 10 µM amounted to 1.53%. As for `COCCCNC(=O)NCc1cccn1Cc1ccccc1C`, the figure is 2.88%; as for `CSCC[C@H](NC(=O)Cn1ccc2ccc(Cl)cc21)C(=O)O`, 6.59%.

Turning to `O=C(CC(F)(F)F)N1CCCC(c2nccn2Cc2ccncc2)C1` (stereo not drawn), the cytotoxicity at 10 µM is 3.22%. For `CC(=O)NCc1ccc(C(=O)NC2CCc3nc(C)cn3C2)o1` (stereo not drawn), the cytotoxicity at 10 µM is -3.81%.

For `CS(=O)(=O)C1(CNCc2cccc(-n3cccn3)c2)CCOCC1`, the cytotoxicity at 10 µM was -141%. For `COc1nn(C)c2c1CCCN(C(=O)c1cc[nH]n1)C2`, the cytotoxicity at 10 µM was -5.2%.

With `CCNc1cc2c(nn1)CCN(C(=O)c1cc3cc(C)ccc3o1)C2`, the cytotoxicity at 10 µM is -18.7%. As for `O=C(c1ccc(N2CCOCC2)cc1)N1CCCC(n2ccnc2)C1` (stereo not drawn), the figure is -6.78%; as for `c1cnc(NCc2noc3c2CN(C2CCOCC2)CC3)nc1`, -6.23%; as for `CCC(OC)C(=O)NCC1CCN(c2cnn(C)c(=O)c2)CC1` (stereo not drawn), 7.35%. The same measure for `CCCN1CCCn2c(nc(CNC(=O)c3nccn3C)cc2=O)C1`: 9.73%; for `COCCO[C@H]1CCN(C(=O)c2ccno2)[C@H]1Cc1ccncc1`: -78.1%; for `CC(C)CN1C(=O)c2ccc(C(=O)NCCc3c[nH]cn3)cc2C1=O`: 9.66%.

Consider `CCCc1nc(C)c(C(=O)NCCNc2ncccc2C#N)s1`, for which the cytotoxicity at 10 µM was -19.5%.

On to `COC(=O)c1cc(NCc2cscn2)ccc1C`, for which the cytotoxicity at 10 µM was 5.17%. For the molecule `COCc1ccc(C(=O)N2CCN(CC(C)O)CC2)cc1` (stereo not drawn), the cytotoxicity at 10 µM stood at 0.0264%. The same measure for `COc1cccc(-n2cc(CN(C)C(=O)c3cnc(O)cn3)cn2)c1`: -14.7%; for `CC(C)N1CCCC1c1cc(CCO)[nH]n1` (stereo not drawn): 0.895%. As for `CN1C[C@@H](O)[C@]2(CCN(C(=O)c3ccccc3)C2)S1(=O)=O`, the figure is 0.148%; as for `COCCN1CCCn2c(nc(CNS(C)(=O)=O)cc2=O)C1`, -110%. `Cn1cc(C[C@H]2[C@H](N3CCOCC3)CCN2C(=O)c2ccoc2)cn1`: the cytotoxicity at 10 µM is -81.5%. On to `Cc1cn2nc(N3CCCC3CC(C)(C)C)sc2n1` (stereo not drawn), for which the cytotoxicity at 10 µM stood at 3.46%. As for `Cn1ccc(C(=O)NCc2ccc(CN3CCCCC3)cc2)cc1=O`, the figure is -12.4%; as for `Brc1cccc(-c2noc(C3COCCO3)n2)c1` (stereo not drawn), 8.71%; as for `COc1cc(C(=O)Nc2nc(C)no2)ccc1C`, -8.39%. The same measure for `CCOC(=O)C1CCN(Cc2csc(-c3ccc(C)o3)n2)CC1`: -11.4%; for `Cc1cnc(C(=O)N2CCCC(Cn3cc(C4CC4)nn3)C2)cn1` (stereo not drawn): -1.15%. In the case of `Cc1nc2ccccn2c1CN(Cc1cccnc1)CC1CCCO1` (stereo not drawn), the cytotoxicity at 10 µM was -7.1%. In the case of `CC(CNC(=O)N1CCN(CC(F)F)CC1)Cc1cccs1` (stereo not drawn), the cytotoxicity at 10 µM is -4.92%.

In the case of `O=C1CCN(C(=O)NCCCc2ccc(Cl)cc2Cl)CCN1`, the cytotoxicity at 10 µM was -2.37%. `CS(=O)(=O)N1CCC2(CN(C(=O)c3cccnc3)C2)C1`: the cytotoxicity at 10 µM is -13%. As for `CCOc1ccc(C(=O)CCC(=O)N(C)Cc2snnc2C)cc1C`, the figure is -2.29%; as for `Cc1nc(C(=O)N(Cc2c(C)nn(C)c2C)C(C)C)cs1`, 3.57%; as for `Cc1ccc(C(=O)N2CCN(CCC(C)(C)C)CC2)c(=O)[nH]1`, -6.95%. The same measure for `O=C(Cn1nc(-c2ccc(F)cc2)oc1=O)NCC1CCCO1` (stereo not drawn): 1.62%; for `CCCS(=O)(=O)CC(=O)Nc1cc(CC(C)(C)C)n[nH]1`: 2.43%. For `COc1ccc(CNC[C@H]2COCc3nc4cc(F)ccc4n32)cc1`, the cytotoxicity at 10 µM is 1.52%. In the case of `CC(NCc1ccc(F)cc1)c1ccc(OCC(=O)NC2CC2)cc1` (stereo not drawn), the cytotoxicity at 10 µM turned out to be 3.99%. Consider `Cc1cc(C(=O)N2C[C@@H]3[C@@H](C2)OCC(=O)N3CC2CC2)no1`, for which the cytotoxicity at 10 µM is -10.4%. With `CCc1ccc(CN(C)C(=O)c2ccc(CSc3nnc[nH]3)o2)nc1`, the cytotoxicity at 10 µM is -2.19%.

With `Cc1nccn1-c1cccc(C2CCCN(C3CCCCC3)C2)n1` (stereo not drawn), the cytotoxicity at 10 µM is -2.65%. As for `Fc1cc(CN2CCOC3(CCOCC3)C2)ccc1Cl`, the figure is -4.57%; as for `CC(NCC1CCN(CCO)CC1)c1cccc(Cl)c1` (stereo not drawn), -12.5%; as for `CN1CCCCC1c1cncc(Cl)n1` (stereo not drawn), 0.995%. Turning to `Cc1nc2sccn2c1CN(CCCN(C)C)Cc1ccco1`, the cytotoxicity at 10 µM was -0.215%. As for `Cc1cccc(C(=O)NC(C)CN2CCCC2=O)n1` (stereo not drawn), the figure is -9.51%. As for `CCN(C(=O)c1cc(C)oc1C)C1CC1`, the figure is -5.89%; as for `CN(CCCc1cnn(C)c1)C(=O)C1CCOC1` (stereo not drawn), -13.4%; as for `c1cnc2nc(C3CCNCC3)[nH]c2c1`, 9.57%. As for `CCn1cnnc1CNC(=O)N1CCN(Cc2ccccc2)CC1`, the figure is -1.3%; as for `Cc1cc(-c2cnc(NC3CCCC3)nc2-c2ccoc2)on1`, -20.9%; as for `O=C1NC[C@@]2(C(=O)O)CN(Cc3cccc(C(F)(F)F)c3)C[C@@H]12`, -8.58%. As for `Cc1nc(C(=O)N2CCCC2c2c(C)nn(C)c2Cl)ccc1C#N` (stereo not drawn), the cytotoxicity at 10 µM was -12.8%. As for `CS(=O)(=O)NC[C@]12COC[C@H]1CN(CC1CCC1)C2`, the figure is -110%.

`CC[C@H](C)Cn1nc(C2CCNCC2)n(Cc2ccccc2)c1=O`: the cytotoxicity at 10 µM was -5.82%. Regarding `CC(C)=CCC/C(C)=C\CNCc1ccco1`, the cytotoxicity at 10 µM was -12.6%. The same measure for `O=C(NC1CC1)N1Cc2[nH]nc(COCC3CC3)c2C1`: 13.6%; for `CC1(c2ccc(Br)cc2)CC(=O)N(CCC(N)=O)C1=O` (stereo not drawn): -3.74%; for `Cc1cccc(CN2CCC(NS(C)(=O)=O)CC2)n1`: 9.87%.

With `Cc1ccc(NC(=O)c2cccc(OCc3nnnn3C)c2)nc1`, the cytotoxicity at 10 µM was found to be 4.4%. Regarding `CCC(C)NC(=O)c1cc(Br)c2c(c1)OCCO2` (stereo not drawn), the cytotoxicity at 10 µM is -14.3%.

For `CC(C)OCCN1CCC(Nc2nccnc2C#N)CC1`, the cytotoxicity at 10 µM amounted to 2.72%.

Regarding `CCC(=O)N1CCCCC1c1nc(O)c2c(n1)CN(C(=O)C1CC1)CC2` (stereo not drawn), the cytotoxicity at 10 µM was 1.23%.

Take `NC(=O)C1(CCCc2ccncc2)CCCN1` (stereo not drawn): the cytotoxicity at 10 µM is -21.5%. The same measure for `O=S(=O)(c1c(N2CCCCC2)ccc2nonc12)N1CCCCC1`: -3.39%; for `Cc1ccc(CCC(C)NC2CCN(C(N)=O)CC2)cc1` (stereo not drawn): -0.613%. The same measure for `CN(C)C1Cc2ccccc2N(S(=O)(=O)c2ccc(C#N)cc2)C1` (stereo not drawn): 2.91%; for `O[C@@H]1CN(Cc2ccncc2)C[C@H]1Oc1ccccc1`: -1.44%. Take `Cc1cc(NC(=O)NCC2(O)CCCC2)ccn1`: the cytotoxicity at 10 µM is -6.36%. As for `Cc1ccc(F)cc1S(=O)(=O)Nc1cnc(N2CCCC2)nc1`, the cytotoxicity at 10 µM came out at 3.91%. As for `O=C(NCCc1ccncc1)c1ccc(S(=O)(=O)NC2CCC2)cc1`, the figure is -7.54%; as for `Cn1cnc2c1C(COCC1CC1)CN(C(=O)c1cccs1)C2` (stereo not drawn), 7.63%. As for `CCCc1noc(C(C)N(CC)Cc2ccco2)n1` (stereo not drawn), the figure is 7.3%. For `Cc1ccc2c(c1)C(=O)NCC1(CCN(C(=O)c3ccccn3)CC1)O2`, the cytotoxicity at 10 µM is -25%.

In the case of `c1ncn(CC2CCCCN2Cc2noc(C3CC3)n2)n1` (stereo not drawn), the cytotoxicity at 10 µM is -0.935%. Take `Cc1ccc(-c2noc(C3CCN3C(=O)c3ccn(C)n3)n2)s1` (stereo not drawn): the cytotoxicity at 10 µM turned out to be 3.56%. As for `NC(=O)C1CCN(C(=O)Cc2cnc(-c3c(Cl)cccc3Cl)s2)CC1`, the figure is -2.23%.

For the molecule `Cc1nc(COC[C@H]2CCC[C@]23CN(CC2CC2)CCO3)cs1`, the cytotoxicity at 10 µM is -76.9%. As for `c1cnc(N2CCCC3(CCN(Cc4ccsc4)C3)C2)nc1` (stereo not drawn), the figure is -83.2%; as for `CCc1ncc(C(=O)N2CCN(C(=O)COc3ccccc3)CC2)cn1`, -12.8%.

Regarding `Cc1cc(CN2CCc3nc(-c4ccncc4)nc(O)c3CC2)c(C)s1`, the cytotoxicity at 10 µM was 3.27%.

Regarding `OC(CN(Cc1ccccc1)Cc1ccon1)c1cccs1` (stereo not drawn), the cytotoxicity at 10 µM is -0.359%. As for `c1ccc(COc2ccccc2NC2CCOCC2)nc1`, the cytotoxicity at 10 µM came out at 2.2%.

As for `O=C(NCCNC(=O)c1ccc(Br)cc1)c1ccc(O)cc1`, the cytotoxicity at 10 µM is -0.988%. In the case of `O=C(c1cnccn1)N1CCN2C[C@H](OCC3CC3)C[C@H]2C1`, the cytotoxicity at 10 µM is 2.92%.

As for `CC(C)c1nc(O)c2nnn(C[C@@H]3CCCN(Cc4ccsc4)C3)c2n1`, the cytotoxicity at 10 µM was -4.6%. As for `Cc1cc(CN2CC[C@H]3OCC[C@@]3(C(=O)NCc3ccco3)C2)no1`, the figure is 6.73%; as for `Nc1nc(CCCNC(=O)C2CCCN(Cc3ccco3)C2)cs1` (stereo not drawn), -0.745%; as for `COc1cc(N2C[C@@H]3COC[C@]3(COc3ncccc3F)C2)ncn1`, -67.5%.

`CCc1ccc(CN2CCN(c3ccc(C#N)cc3)C(=O)C2)nc1`: the cytotoxicity at 10 µM was -1.32%. The same measure for `Cn1ccc(CN2CCC(Oc3ccccc3)CC2)cc1=O`: -3.71%. As for `Cc1ccc2c(n1)N(CCn1cccn1)CCN(C(=O)NC1CC1)C2`, the cytotoxicity at 10 µM is -4.58%. The same measure for `CC1(CCC(=O)N2CCC(n3cc(C4(O)CCCC4)nn3)CC2)CC1`: -7.69%; for `COc1ccc(C(=O)N2CC[C@@H](N3CCC(O)CC3)[C@H](O)C2)cc1C`: -8.1%. Turning to `CCSc1ccc(C(=O)N2CCCCC2C(=O)N2CCCC2)cn1` (stereo not drawn), the cytotoxicity at 10 µM came out at 10.5%. For the molecule `O=C(c1cc2c([nH]c1=O)CCC2)N1CCCCCC1c1ccncc1` (stereo not drawn), the cytotoxicity at 10 µM was -9.31%.
